One experiment relates to hPD-L1 MC38 cells. Kind of experiment: PD-L1 expression and localisation by Western blotting / immunofluorescence. The class given is cell-based, mouse. Particulars: 24 h. An outline of the steps: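 hPD-L1 MC38 cells were exposed for 24 h. For immunofluorescence, cells on glass-bottom dishes were treated at 1 and 10 μmol/L, fixed, permeabilized, stained overnight with anti-PD-L1, then Alexa Fluor 488 secondary with DAPI, and imaged by confocal microscopy. For Western blotting, whole cells were treated at 0.1–10 μmol/L. Per lane, 60 μg protein was run on 10% SDS-PAGE and transferred to nitrocellulose. Primary antibody was 1:1000 overnight at 4 °C; β-actin or Na/K-ATPase served as loading control. Bands were quantified by densitometry.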
In general terms: Immunoblotting shows a protein as a band on a membrane.

Another experiment concerns PD-L1. To be noted: cited from earlier work.
Experiment [1] concerns PD-1/NFAT reporter-Jurkat cells. Briefly: PD-L1 cell-based assay.
For a further experiment, the system named is B16F10 tumor. To be noted: 60 mg/kg; cited from earlier work.
The next experiment concerns human SCC-3 tumor. Particulars: 20 mg/kg; cited from earlier work.

Residues, ends and D or L forms follow the SMILES beside them. *: point of attachment. Cbz = O=C(OCc1ccccc1)*

For `CCN(CC)CCCC(C)Nc1ccnc2cc(Cl)ccc12` (stereo not drawn) [chloroquine], the “PD-L1 protein expression / distribution” value with hPD-L1 MC38 cells is on record as “increased”.
Consider `C[C@@H](O)[C@H](NC(=O)N[C@@H](CC(N)=O)c1nc([C@@H](N)CO)no1)C(=O)O` [CA-170], for which, in the experiment with PD-L1, the “direct binding to PD-L1” value is on record as “no direct binding”.
Turning to `COc1nc(OCc2cccc(-c3ccccc3)c2C)ccc1CNCCNC(C)=O` [BMS202], the “concentration required in the T cell activation assay” value in experiment [1] is recorded as “more than 10 μmol/L”. Further, in the experiment with B16F10 tumor, the “inhibition rate in B16F10 tumor” value was 50.1%. In addition, in the experiment with human SCC-3 tumor, the “inhibition rate in humanized mouse-transplanted human SCC-3 tumor” value is 41%.
On to `CC(C)C[C@@H](C=O)NC(=O)[C@H](CC(C)C)NC(=O)[C@H](CC(C)C)NC(=O)OCc1ccccc1` [MG132] (Cbz-Leu-Leu-Leu-aldehyde), for which the “PD-L1 protein expression / distribution” value in the experiment on hPD-L1 MC38 cells is given as “increased”.

The values are drawn from PMC9214057 (Acta Pharmaceutica Sinica. B, 2022).
